Assay results published in ChEMBL document CHEMBL1137338, “Effects of substitution on 9-(3-bromo-4-fluorophenyl)-5,9-dihydro-3H,4H-2,6-dioxa-4- azacyclopenta[b]naphthalene-1,8-dione, a dihydropyridine ATP-sensitive potassium channel opener” (J Med Chem, 2006).
pEC50: −log10 of the molar value.

What was measured:
[1] = target: T1, Sulfonylurea receptor 2, Kir6.2 (Homo sapiens) (UniProt Q14654+O60706); test: Ability to open human urinary bladder Kir6.2 containing SUR2B in Ltk cells by FLIPR assay relative to P1075; assay type: functional, cell-based
Summary of the method: (§1)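 Ltk- cells stably transfected with the Kir6.2/SUR2B exon 17- splice variant. Membrane potential was followed with DiBAC dye in a 96-well cell-based kinetic fluorescence (FLIPR) assay. The highest concentration tested was 10 µM. Each compound's maximal fluorescence response was expressed as % of the response to the reference opener.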

[2] = target: T2, Sulfonylurea receptor 2, Kir6.2 (Homo sapiens, UniProt O60706+Q14654); test: Activity against pig bladder KATP channel opening assessed as ability to relax field-stimulated pig detrusor; assay type: functional, Sus scrofa; details: target entry is the homologue from another species
T2 sequence (Q14654 whole entry): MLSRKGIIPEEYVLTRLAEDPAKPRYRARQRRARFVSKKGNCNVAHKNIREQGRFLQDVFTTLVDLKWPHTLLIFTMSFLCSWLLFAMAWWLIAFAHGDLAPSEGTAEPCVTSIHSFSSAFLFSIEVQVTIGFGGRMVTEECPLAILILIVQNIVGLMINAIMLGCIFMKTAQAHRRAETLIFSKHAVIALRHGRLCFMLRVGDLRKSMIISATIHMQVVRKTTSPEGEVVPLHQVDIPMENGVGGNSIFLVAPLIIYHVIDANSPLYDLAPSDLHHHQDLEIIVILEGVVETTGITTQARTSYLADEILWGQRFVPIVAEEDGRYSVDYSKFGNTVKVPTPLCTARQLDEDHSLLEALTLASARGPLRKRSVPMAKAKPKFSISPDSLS
T2 sequence (O60706 whole entry): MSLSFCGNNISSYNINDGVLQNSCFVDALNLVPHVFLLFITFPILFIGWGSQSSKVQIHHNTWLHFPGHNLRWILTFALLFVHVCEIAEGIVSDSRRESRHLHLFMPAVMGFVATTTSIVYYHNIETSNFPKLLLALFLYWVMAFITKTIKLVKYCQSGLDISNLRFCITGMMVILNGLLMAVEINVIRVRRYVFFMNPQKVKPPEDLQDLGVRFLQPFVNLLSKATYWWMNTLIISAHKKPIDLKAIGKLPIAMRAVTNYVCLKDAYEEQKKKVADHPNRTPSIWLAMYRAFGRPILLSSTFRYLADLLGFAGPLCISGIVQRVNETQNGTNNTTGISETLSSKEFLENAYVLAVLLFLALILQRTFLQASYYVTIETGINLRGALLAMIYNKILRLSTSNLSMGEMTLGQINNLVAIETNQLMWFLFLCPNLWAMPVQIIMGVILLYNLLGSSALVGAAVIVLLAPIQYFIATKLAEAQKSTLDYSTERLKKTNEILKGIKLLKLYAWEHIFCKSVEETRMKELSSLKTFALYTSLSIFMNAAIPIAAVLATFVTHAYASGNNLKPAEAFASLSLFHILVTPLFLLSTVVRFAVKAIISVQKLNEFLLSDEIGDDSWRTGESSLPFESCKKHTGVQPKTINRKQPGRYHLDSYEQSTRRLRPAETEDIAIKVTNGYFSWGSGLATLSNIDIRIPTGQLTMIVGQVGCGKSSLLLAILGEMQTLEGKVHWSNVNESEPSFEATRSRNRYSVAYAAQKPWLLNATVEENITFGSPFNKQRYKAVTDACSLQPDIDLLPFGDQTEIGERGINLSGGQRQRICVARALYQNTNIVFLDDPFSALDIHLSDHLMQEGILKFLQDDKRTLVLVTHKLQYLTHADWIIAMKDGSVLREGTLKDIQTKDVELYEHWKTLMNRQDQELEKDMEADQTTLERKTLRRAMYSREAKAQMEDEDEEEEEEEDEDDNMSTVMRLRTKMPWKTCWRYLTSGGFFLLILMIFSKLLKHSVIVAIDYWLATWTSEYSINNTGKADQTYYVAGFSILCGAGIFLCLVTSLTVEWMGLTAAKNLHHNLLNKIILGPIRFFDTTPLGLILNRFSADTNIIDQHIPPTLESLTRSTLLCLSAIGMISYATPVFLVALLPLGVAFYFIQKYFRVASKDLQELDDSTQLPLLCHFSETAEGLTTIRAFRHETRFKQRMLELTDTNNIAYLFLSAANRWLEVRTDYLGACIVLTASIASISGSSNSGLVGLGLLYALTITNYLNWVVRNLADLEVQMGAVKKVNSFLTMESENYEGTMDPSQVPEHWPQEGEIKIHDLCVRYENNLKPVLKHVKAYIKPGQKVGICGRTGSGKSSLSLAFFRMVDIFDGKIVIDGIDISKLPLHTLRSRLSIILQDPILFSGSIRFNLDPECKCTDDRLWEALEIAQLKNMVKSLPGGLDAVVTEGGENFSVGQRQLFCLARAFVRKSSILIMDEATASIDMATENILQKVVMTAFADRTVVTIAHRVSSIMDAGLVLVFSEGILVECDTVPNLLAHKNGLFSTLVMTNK

[3] = target: T2, Sulfonylurea receptor 2, Kir6.2; test: Ability to open human urinary bladder Kir6.2 channel containing SUR2B in Ltk cells by FLIPR assay; assay type: functional, cell-based; summary of the method: as §1
[4] = target: T1, Sulfonylurea receptor 2, Kir6.2 (Homo sapiens); test: Activity against pig bladder KATP channel opening assessed as ability to relax field-stimulated pig detrusor relative to P1075; assay type: functional; details: Sus scrofa; target entry is the homologue from another species

Row | SMILES | Efficacy [1] | pEC50 [2] | pEC50 [3] | Efficacy [4]
1 | O=C1COCC2=C1[C@@H](c1ccc(F)c(Br)c1)C1=C(COC1=O)N2 | 107% | 6.23 | 7.20 | 95%
2 | CC[C@@H]1OC(O)=C2C1=NC1=C(C(=O)OCC1)[C@H]2c1ccc(F)c(Br)c1 | 71% | – | 6.49 | –
3 | CC1(C)OCC2=C(C1=O)C(c1ccc(F)c(Br)c1)C1=C(O)C(C)(C)OCC1=N2 (stereo unspecified) | 61% | – | 5.41 | –
4 | CCC1(CC)OCC2=NC3=C(C(=O)COC3)C(c3ccc(F)c(Br)c3)C2=C1O (stereo unspecified) | 42% | – | 4.86 | –
5 | CC1(C)OCC2=NC3=C(C(=O)COC3)C(c3ccc(F)c(Br)c3)C2=C1O (stereo unspecified) | 96% | – | 7.77 | –
6 | CC1(C)OCC(=O)C2=C1N=C1COC(O)=C1C2c1ccc(F)c(Br)c1 (stereo unspecified) | 73% | – | 6.92 | –
7 | CC1(C)OC(O)=C2C1=NC1=C(C(=O)COC1)C2c1ccc(F)c(Br)c1 (stereo unspecified) | 77% | – | 7.57 | –
8 | O=C1CCCC2=C1[C@H](c1ccc(F)c(Br)c1)C1=C(CCS1(=O)=O)N2 | 90% | – | 6.80 | –
9 | CC[C@H]1OC(O)=C2C1=NC1=C(C(=O)CSC1)[C@H]2c1ccc(F)c(Br)c1 [listing 1 of 2 here] | – | 6.02 | – | –
10 | CC[C@H]1OC(O)=C2C1=NC1=C(C(=O)CSC1)[C@H]2c1ccc(F)c(Br)c1 [listing 2 of 2 here] | – | – | – | 38%
11 | CC[C@H]1OCC2=C(C1=O)[C@@H](c1ccc(F)c(Br)c1)C1=C(O)OCC1=N2 (racemic) | 97% | – | 5.99 | –
12 | CC(C)[C@@H]1OC(O)=C2C1=NC1=C(C(=O)COC1)[C@H]2c1ccc(F)c(Br)c1 (relative stereo) | – | 5.92 | < 5.00 | 97%
13 | CC[C@H]1OC(O)=C2C1=NC1=C(C(=O)OCC1)[C@H]2c1ccc(F)c(Br)c1 (relative stereo) | 54% | – | 5.30 | –
14 | CC[C@@H]1OC(O)=C2C1=NC1=C(C(=O)CSC1)[C@H]2c1ccc(F)c(Br)c1 (relative stereo) | 74% | – | 6.81 | –
15 | C[C@@H]1C2=C(C(=O)N1C)[C@H](c1ccc(F)c(Br)c1)C1=C(O)COCC1=N2 (relative stereo) | 92% | – | 6.50 | –
16 | CC[C@H]1OCC(=O)C2=C1N=C1COC(O)=C1[C@@H]2c1ccc(F)c(Br)c1 (relative stereo) | 90% | – | 7.74 | –
17 | C[C@H]1C2=C(C(=O)N1C)[C@H](c1ccc(F)c(Br)c1)C1=C(COCC1=O)N2 (relative stereo) | 102% | – | 8.56 | –
18 | CC[C@@H]1OC(O)=C2C1=NC1=C(C(=O)OC1)[C@H]2c1ccc(F)c(Br)c1 (relative stereo) | 94% | – | 8.22 | –
19 | CC[C@@H]1OCC(=O)C2=C1N=C1COC(O)=C1[C@@H]2c1ccc(F)c(Br)c1 (relative stereo) | 74% | – | 6.03 | –
20 | CC[C@@H]1OC(O)=C2C1=NC1=C(C(=O)C(C)(C)OC1)[C@H]2c1ccc(F)c(Br)c1 (relative stereo) | 105% | – | 7.84 | –

Row | SMILES | Efficacy [1] | pEC50 [2] | pEC50 [3] | Efficacy [4]
21 | C[C@@H]1OC(=O)C2=C1NC1=C([C@H]2c2ccc(F)c(Br)c2)S(=O)(=O)CC1 (relative stereo) | 93% | – | 6.87 | –
22 | C[C@H]1OC(=O)C2=C1NC1=C([C@H]2c2ccc(F)c(Br)c2)S(=O)(=O)CC1 (relative stereo) | 86% | – | 6.39 | –
23 | C[C@H]1OC(=O)C2=C1NC1=C([C@H]2c2ccc(F)c(Br)c2)S(=O)(=O)CCC1 (relative stereo) | 99% | – | 6.65 | –
24 | C[C@@H]1OC(=O)C2=C1NC1=C([C@H]2c2ccc(F)c(Br)c2)S(=O)(=O)CCC1 (relative stereo) | 102% | – | 7.25 | –
25 | CC[C@H]1OC(O)=C2C1=NC1=C(C(=O)CSC1)[C@H]2c1ccc(F)c(Br)c1 (relative stereo) | – | 6.05 | 6.99 | –
26 | C[C@@H]1OCC(=O)C2=C1N=C1COC(O)=C1[C@@H]2c1ccc(F)c(Br)c1 (relative stereo) | 73% | – | 6.99 | –
27 | O=C1COCC2=C1[C@@H](c1ccc(F)c(Br)c1)C1=C(O)O[C@@H](c3ccccc3)C1=N2 (relative stereo) | 68% | 5.89 | 6.59 | 91%
28 | CC[C@H]1OC(O)=C2C1=NC1=C(C(=O)CCC1)[C@H]2c1ccc(F)c(Br)c1 (relative stereo) | 83% | – | 6.60 | –
29 | CC[C@@H]1OC(O)=C2C1=NC1=C(C(=O)COC1(C)C)[C@H]2c1ccc(F)c(Br)c1 (relative stereo) | 59% | – | 5.76 | –
30 | CC[C@@H]1OC(O)=C2C1=NC1=C(C(=O)CCC1)[C@H]2c1ccc(F)c(Br)c1 (relative stereo) | 87% | – | 7.25 | –
31 | C[C@H]1OCC(=O)C2=C1N=C1COC(O)=C1[C@@H]2c1ccc(F)c(Br)c1 (relative stereo) | 96% | – | 8.74 | –
32 | CC[C@H]1OC(O)=C2C1=NC1=C(C(=O)OC1)[C@H]2c1ccc(F)c(Br)c1 (relative stereo) | 74% | – | 7.14 | –
33 | CC[C@@H]1OCC2=C(C1=O)[C@@H](c1ccc(F)c(Br)c1)C1=C(O)OCC1=N2 (stereo in doubt; 10a) [listing 1 of 2 here] | – | 5.57 | 6.11 | –
34 | CC[C@@H]1OCC2=C(C1=O)[C@@H](c1ccc(F)c(Br)c1)C1=C(O)OCC1=N2 (stereo in doubt; 10a) [listing 2 of 2 here] | 83% | – | – | 86%
35 | CC[C@@H]1OCC2=C(C1=O)[C@@H](c1ccc(F)c(Br)c1)C1=C(O)OCC1=N2 (stereo in doubt; 10b) [listing 1 of 2 here] | – | 6.05 | 5.86 | –
36 | CC[C@@H]1OCC2=C(C1=O)[C@@H](c1ccc(F)c(Br)c1)C1=C(O)OCC1=N2 (stereo in doubt; 10b) [listing 2 of 2 here] | 46% | – | – | 95%
37 | CCC[C@H]1OC(O)=C2C1=NC1=C(C(=O)COC1)[C@H]2c1ccc(F)c(Cl)c1 (stereo in doubt; 39b) | – | 6.89 | 7.04 | –
38 | CCC[C@H]1OC(O)=C2C1=NC1=C(C(=O)COC1)[C@H]2c1ccc(F)c(I)c1 (stereo in doubt; 41b) [listing 1 of 2 here] | – | 6.64 | 7.57 | –
39 | CCC[C@H]1OC(O)=C2C1=NC1=C(C(=O)COC1)[C@H]2c1ccc(F)c(I)c1 (stereo in doubt; 41b) [listing 2 of 2 here] | 94% | – | – | 86%

Second part, the molecule after the results:

Row | Efficacy [1] | pEC50 [2] | pEC50 [3] | Efficacy [4] | SMILES
40 | 87% | 6.90 | 7.56 | 97% | O=C1COCC2=C1C(c1ccc(F)c(Br)c1)C1=C(O)COCC1=N2 (stereo unspecified)
41 | – | 6.10 | 6.81 | – | CCC[C@H]1OC(O)=C2C1=NC1=C(C(=O)COC1)[C@H]2c1ccc(F)c(Br)c1 (racemic)
42 | – | 6.31 | 7.02 | – | CC[C@H]1OC(O)=C2C1=NC1=C(C(=O)COC1)[C@H]2c1ccc(F)c(Br)c1 (racemic)
43 | 88% | – | 8.93 | – | CC[C@@H]1CC(O)=C2C1=NC1=C(C(=O)COC1)[C@H]2c1ccc(F)c(Br)c1 (relative stereo)
44 | 67% | – | 7.53 | – | CCCC[C@@H]1OC(O)=C2C1=NC1=C(C(=O)COC1)[C@H]2c1ccc(F)c(Br)c1 (relative stereo)
45 | 100% | – | 8.01 | – | COC[C@@H]1OC(O)=C2C1=NC1=C(C(=O)COC1)[C@H]2c1ccc(F)c(Br)c1 (relative stereo)
46 | – | 7.45 | 9.04 | – | C[C@@H]1OC(O)=C2C1=NC1=C(C(=O)COC1)[C@H]2c1ccc(F)c(Br)c1 (stereo in doubt; 17a) [listing 1 of 2 here]
47 | 105% | – | – | 97% | C[C@@H]1OC(O)=C2C1=NC1=C(C(=O)COC1)[C@H]2c1ccc(F)c(Br)c1 (stereo in doubt; 17a) [listing 2 of 2 here]
48 | – | 5.53 | 5.14 | – | CC[C@H]1OC(O)=C2C1=NC1=C(C(=O)COC1)[C@H]2c1ccc(F)c(Br)c1 (stereo in doubt; 21a) [listing 1 of 2 here]
49 | 54% | – | – | 94% | CC[C@H]1OC(O)=C2C1=NC1=C(C(=O)COC1)[C@H]2c1ccc(F)c(Br)c1 (stereo in doubt; 21a) [listing 2 of 2 here]
50 | – | 6.99 | 5.00 | – | CC(C)C[C@H]1OC(O)=C2C1=NC1=C(C(=O)COC1)[C@H]2c1ccc(F)c(Br)c1 (stereo in doubt; 31b) [listing 1 of 2 here]
51 | 59% | – | – | 35% | CC(C)C[C@H]1OC(O)=C2C1=NC1=C(C(=O)COC1)[C@H]2c1ccc(F)c(Br)c1 (stereo in doubt; 31b) [listing 2 of 2 here]
52 | 53% | – | – | – | CC[C@H]1OCC(O)=C2C1=NC1=C(C(=O)COC1)[C@H]2c1ccc(F)c(I)c1 (stereo in doubt; 73b)
53 | 118% | – | – | – | CC[C@H]1OCC(O)=C2C1=NC1=C(C(=O)COC1)[C@H]2c1ccc(Cl)c(Cl)c1 (stereo in doubt; 74a)
54 | 89% | – | – | – | CC[C@H]1OCC(O)=C2C1=NC1=C(C(=O)COC1)[C@H]2c1ccc(Cl)c(Br)c1 (stereo in doubt; 75a)
55 | 54% | – | – | – | CC[C@H]1OCC(O)=C2C1=NC1=C(C(=O)COC1)[C@H]2c1ccc(Cl)c(Br)c1 (stereo in doubt; 75b)
56 | 76% | – | – | – | CC[C@H]1OCC(O)=C2C1=NC1=C(C(=O)COC1)[C@H]2c1ccc(Br)c(Cl)c1 (stereo in doubt; 76a)
57 | 120% | – | – | – | CC[C@H]1OCC(O)=C2C1=NC1=C(C(=O)COC1)[C@H]2c1ccc(Br)c(Br)c1 (stereo in doubt; 77a)
58 | 104% | – | – | – | CC[C@H]1OCC(O)=C2C1=NC1=C(C(=O)COC1)[C@H]2c1ccc(Br)c(Br)c1 (stereo in doubt; 77b)
59 | 94% | – | – | – | CC[C@H]1OCC(O)=C2C1=NC1=C(C(=O)COC1)[C@H]2c1ccc(C)c(Br)c1 (stereo in doubt; 78a)
60 | 56% | – | – | – | CC[C@H]1OCC(O)=C2C1=NC1=C(C(=O)COC1)[C@H]2c1ccc(C)c(Br)c1 (stereo in doubt; 78b)
